In ChEMBL document CHEMBL1148551, “Synthesis and biological evaluation of novel heterocyclic quinones as inhibitors of the dual specificity protein phosphatase CDC25C” (Bioorg Med Chem Lett, 2006):

What was measured:
[1] = target: T1, M-phase inducer phosphatase 3 (Homo sapiens, UniProt P30307); assay: Inhibitory activity against recombinant CDC25C
T1 sequence (P30307 whole entry): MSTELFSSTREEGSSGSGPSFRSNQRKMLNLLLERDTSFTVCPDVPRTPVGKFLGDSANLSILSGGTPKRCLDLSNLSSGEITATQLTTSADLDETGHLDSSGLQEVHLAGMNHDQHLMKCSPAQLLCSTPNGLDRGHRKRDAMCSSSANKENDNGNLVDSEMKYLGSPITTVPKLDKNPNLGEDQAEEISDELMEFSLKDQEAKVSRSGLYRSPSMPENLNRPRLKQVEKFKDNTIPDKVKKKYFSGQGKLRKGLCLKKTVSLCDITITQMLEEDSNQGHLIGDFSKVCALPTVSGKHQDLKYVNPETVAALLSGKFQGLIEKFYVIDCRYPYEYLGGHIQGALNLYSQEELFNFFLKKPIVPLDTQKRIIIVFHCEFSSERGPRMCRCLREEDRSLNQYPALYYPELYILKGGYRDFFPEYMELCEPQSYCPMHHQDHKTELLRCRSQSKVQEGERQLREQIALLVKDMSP
Procedure, shortened: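 Recombinant maltose binding protein (MBP)-CDC25C fusion enzyme, with 3-O-methylfluorescein phosphate (OMFP) as substrate. IC50 given as mean ± SEM from at least two, usually three, independent experiments.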

[2] = test system: MIA PaCa-2; assay: Antiproliferative activity against human pancreatic carcinoma Mia PaCa2 cell line by colorimetric assay; assay type: functional, cell-based
Procedure, shortened: (§1)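 WST1 tetrazolium salt cleavage by mitochondrial dehydrogenases in viable cells, colorimetric read-out. IC50 given as mean ± SEM from at least two experiments, with four or eight determinations per tested concentration.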

[3] = test system: DU-145; assay: Antiproliferative activity against human androgen-independent prostate carcinoma DU145 cell line by colorimetric assay; assay type: functional, cell-based; procedure, shortened: as §1

Row | IC50 [1] [nM] | IC50 [2] [nM] | IC50 [3] [nM] | Compound
1 | 12000 | – | – | CN(C)CC/N=C1\C=C(O)c2nn(-c3ccccc3)cc2C1=O
2 | 230 | 150 | 210 | CN(C)CC/N=C1\C=C(O)c2oc(-c3ccccc3)nc2C1=O
3 | 130 | 440 | 220 | CCc1nc2c(o1)C(O)=C/C(=N\CCN(C)C)C2=O
4 | 17000 | 12000 | > 10000 | CN(C)CC/N=C1\C=C(O)c2[nH]c(-c3ccccc3)nc2C1=O
5 | 81000 | – | – | CN(C)CC/N=C1\C=C(O)c2cn(C)cc2C1=O
6 | 130 | 440 | 220 | CCc1nc2c(o1)C(=O)C(NCCN(C)C)=CC2=O
7 | – | 6200 | 11000 | CC1=CC(=O)c2ccccc2C1=O [MENADIONE]
8 | – | 2500 | 2300 | O=C1C(Cl)=C(NCCN2CCOCC2)C(=O)c2ncccc21
9 | 230 | 150 | 210 | CN(C)CC/N=C1\C=C(O)c2nc(-c3ccccc3)oc2C1=O
10 | 12000 | – | – | CN(C)CC/N=C1\C=C(O)c2cn(-c3ccccc3)nc2C1=O
11 | 150 | 180 | 110 | Cc1nc2c(s1)C(O)=C/C(=N\CCN(C)C)C2=O
12 | 12000 | 18000 | > 10000 | CCc1nc2c([nH]1)C(=O)/C(=N/CCN(C)C)C=C2O
